In ChEMBL document CHEMBL1145430, “Synthesis and simple 18F-labeling of 3-fluoro-5-(2-(2-(fluoromethyl)thiazol-4-yl)ethynyl)benzonitrile as a high affinity radioligand for imaging monkey brain metabotropic glutamate subtype-5 receptors with positron emission tomography” (J Med Chem, 2007):

Biological target: Metabotropic glutamate receptor 5 (Rattus norvegicus, UniProt P31424)
Assay: Displacement of […] from mGluR5 in rat brain membrane
Type: cell membranes
Outline: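 Competition binding against [³H]MPEPy in rat whole-brain membranes (minus cerebellum and brainstem), homogenized in 50 mM Tris-HCl/saline pH 7.5, pelleted at 39 800 g. Membranes 5 mg/800 µL final. Competitor from 10 mM ethanol stock, final 0.01 nM to 1 mM. Incubated 1 h at 22 °C, filtered on PEI-soaked GF/B, washed with cold saline, scintillation counted. Three determinations.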

Chain of Metabotropic glutamate receptor 5 (P31424 whole entry): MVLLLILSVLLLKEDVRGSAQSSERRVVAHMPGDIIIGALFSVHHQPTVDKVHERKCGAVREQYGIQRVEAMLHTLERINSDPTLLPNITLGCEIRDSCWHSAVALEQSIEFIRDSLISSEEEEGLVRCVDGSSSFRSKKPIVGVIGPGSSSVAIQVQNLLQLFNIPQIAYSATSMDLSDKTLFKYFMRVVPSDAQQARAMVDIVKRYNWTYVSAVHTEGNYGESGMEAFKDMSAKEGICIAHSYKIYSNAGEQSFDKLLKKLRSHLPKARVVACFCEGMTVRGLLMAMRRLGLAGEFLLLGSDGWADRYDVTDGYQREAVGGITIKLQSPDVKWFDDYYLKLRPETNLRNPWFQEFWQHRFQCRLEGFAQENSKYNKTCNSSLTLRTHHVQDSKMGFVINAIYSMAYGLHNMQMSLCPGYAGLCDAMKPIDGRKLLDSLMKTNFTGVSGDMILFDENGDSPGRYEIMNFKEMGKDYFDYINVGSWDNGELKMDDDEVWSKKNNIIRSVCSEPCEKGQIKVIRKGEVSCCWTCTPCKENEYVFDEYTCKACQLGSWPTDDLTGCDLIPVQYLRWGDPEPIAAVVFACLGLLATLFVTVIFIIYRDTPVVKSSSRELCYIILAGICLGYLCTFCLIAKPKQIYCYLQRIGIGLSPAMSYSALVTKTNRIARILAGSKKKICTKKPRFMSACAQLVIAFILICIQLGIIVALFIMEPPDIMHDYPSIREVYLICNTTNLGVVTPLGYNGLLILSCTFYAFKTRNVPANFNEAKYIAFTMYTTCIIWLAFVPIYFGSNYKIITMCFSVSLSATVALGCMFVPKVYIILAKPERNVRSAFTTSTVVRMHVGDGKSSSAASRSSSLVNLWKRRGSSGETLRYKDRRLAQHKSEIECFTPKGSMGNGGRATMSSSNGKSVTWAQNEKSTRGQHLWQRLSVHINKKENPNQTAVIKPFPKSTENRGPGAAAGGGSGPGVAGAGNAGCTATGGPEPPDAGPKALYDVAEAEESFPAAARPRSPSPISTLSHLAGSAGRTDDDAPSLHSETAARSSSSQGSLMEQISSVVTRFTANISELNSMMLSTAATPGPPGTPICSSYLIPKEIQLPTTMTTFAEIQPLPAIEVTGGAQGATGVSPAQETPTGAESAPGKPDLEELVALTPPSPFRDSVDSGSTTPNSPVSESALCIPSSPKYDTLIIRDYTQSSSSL

| IC50 [nM] | Compound |
| --- | --- |
| 0.48 | FCc1nc(C#Cc2cccc(F)c2)cs1 |
| 0.23 | N#Cc1cncc(C#Cc2csc(CF)n2)c1 |
| 0.52 | COc1cccc(C#Cc2csc(CF)n2)c1 |
